# What was measured:
# Settings in all cases: stereoisomer not certain
# UniProt Q7TRR7 = molecular target: UniProt Q7TRR7
# In short: (§1)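 Assay methods differ from source to source, frequently being transient luciferase assays in mammalian cell lines. For each receptor–molecule pair, the label responsive (active) applies when the original authors judged the measured signal statistically different from baseline, and non-responsive (inactive) applies otherwise.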
# UniProt Q7TRX1 = molecular target: UniProt Q7TRX1
# In short: as §1
# UniProt Q7TS17 = molecular target: UniProt Q7TS17
# In short: as §1
# UniProt Q7TS37 = molecular target: UniProt Q7TS37
# In short: as §1
# UniProt Q7TS40 = molecular target: UniProt Q7TS40
# In short: as §1
# UniProt Q7TRW1 = molecular target: T1, UniProt Q7TRW1
# T1 sequence (whole entry): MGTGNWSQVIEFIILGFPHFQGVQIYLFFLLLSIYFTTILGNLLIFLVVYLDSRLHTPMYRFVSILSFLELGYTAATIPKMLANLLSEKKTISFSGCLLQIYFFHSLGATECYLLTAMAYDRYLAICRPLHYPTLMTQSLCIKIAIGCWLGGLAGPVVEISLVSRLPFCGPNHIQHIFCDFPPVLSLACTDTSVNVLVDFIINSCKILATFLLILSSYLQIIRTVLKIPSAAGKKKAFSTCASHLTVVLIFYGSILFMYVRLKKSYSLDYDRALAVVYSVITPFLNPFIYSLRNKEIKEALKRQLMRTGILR
# In short: as §1
# UniProt Q7TRX0 = molecular target: T2, UniProt Q7TRX0
# T2 sequence (whole entry): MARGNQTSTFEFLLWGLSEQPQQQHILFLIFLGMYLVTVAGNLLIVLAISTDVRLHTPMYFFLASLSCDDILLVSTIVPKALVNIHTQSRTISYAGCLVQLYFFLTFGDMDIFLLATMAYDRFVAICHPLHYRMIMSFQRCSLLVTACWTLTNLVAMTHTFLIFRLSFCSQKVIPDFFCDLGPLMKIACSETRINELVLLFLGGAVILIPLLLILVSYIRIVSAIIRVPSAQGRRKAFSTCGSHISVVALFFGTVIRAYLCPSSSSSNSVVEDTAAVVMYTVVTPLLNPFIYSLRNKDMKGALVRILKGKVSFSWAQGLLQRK
# In short: as §1
# UniProt Q8VEU7 = molecular target: T3, UniProt Q8VEU7
# T3 sequence (whole entry): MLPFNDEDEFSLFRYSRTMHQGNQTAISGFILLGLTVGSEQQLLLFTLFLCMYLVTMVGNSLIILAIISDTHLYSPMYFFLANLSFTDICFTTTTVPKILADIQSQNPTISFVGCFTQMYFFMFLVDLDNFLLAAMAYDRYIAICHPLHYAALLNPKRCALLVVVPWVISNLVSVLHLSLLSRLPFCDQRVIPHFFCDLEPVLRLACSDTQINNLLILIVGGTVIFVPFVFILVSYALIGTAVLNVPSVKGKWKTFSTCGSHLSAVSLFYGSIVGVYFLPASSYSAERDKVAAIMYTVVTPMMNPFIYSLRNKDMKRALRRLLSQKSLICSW
# In short: as §1
# UniProt Q8VF05 = molecular target: T4, UniProt Q8VF05
# T4 sequence (whole entry): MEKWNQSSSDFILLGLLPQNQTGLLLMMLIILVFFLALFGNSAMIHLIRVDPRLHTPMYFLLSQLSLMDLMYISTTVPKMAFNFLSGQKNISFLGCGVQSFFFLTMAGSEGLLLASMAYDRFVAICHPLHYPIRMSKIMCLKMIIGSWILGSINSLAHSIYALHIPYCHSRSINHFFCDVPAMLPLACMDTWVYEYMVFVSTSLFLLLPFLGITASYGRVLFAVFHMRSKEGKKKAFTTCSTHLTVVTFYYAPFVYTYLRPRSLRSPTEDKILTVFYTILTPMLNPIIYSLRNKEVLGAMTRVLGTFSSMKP
# In short: as §1
# Chain of UniProt Q7TS40 (Q7TS40 as listed by the source): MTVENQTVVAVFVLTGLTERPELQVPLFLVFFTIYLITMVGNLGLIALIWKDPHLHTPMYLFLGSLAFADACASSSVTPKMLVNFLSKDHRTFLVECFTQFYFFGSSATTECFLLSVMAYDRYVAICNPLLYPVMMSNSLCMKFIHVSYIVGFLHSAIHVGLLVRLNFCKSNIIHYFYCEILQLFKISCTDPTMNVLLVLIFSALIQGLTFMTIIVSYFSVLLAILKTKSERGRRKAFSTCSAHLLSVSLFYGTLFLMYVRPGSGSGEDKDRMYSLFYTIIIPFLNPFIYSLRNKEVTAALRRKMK
# Chain of UniProt Q7TS17 (Q7TS17 as listed by the source): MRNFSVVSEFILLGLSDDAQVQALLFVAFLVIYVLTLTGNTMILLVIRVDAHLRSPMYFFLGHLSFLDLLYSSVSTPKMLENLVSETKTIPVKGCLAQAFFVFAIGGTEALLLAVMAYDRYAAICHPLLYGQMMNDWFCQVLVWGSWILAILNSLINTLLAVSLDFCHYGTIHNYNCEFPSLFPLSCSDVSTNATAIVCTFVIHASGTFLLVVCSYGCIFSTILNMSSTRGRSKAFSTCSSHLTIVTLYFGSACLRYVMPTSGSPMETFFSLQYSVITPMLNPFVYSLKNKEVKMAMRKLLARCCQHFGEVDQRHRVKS
# Chain of UniProt Q7TS37 (Q7TS37 as listed by the source): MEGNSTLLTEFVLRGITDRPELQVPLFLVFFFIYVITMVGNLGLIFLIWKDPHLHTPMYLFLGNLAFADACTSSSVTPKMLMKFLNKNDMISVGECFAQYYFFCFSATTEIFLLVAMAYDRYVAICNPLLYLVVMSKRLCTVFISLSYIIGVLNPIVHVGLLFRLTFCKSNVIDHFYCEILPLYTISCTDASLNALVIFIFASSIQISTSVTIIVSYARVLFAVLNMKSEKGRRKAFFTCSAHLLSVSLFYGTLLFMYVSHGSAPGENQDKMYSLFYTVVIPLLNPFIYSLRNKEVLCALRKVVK
# Chain of UniProt Q7TRX1 (Q7TRX1 as listed by the source): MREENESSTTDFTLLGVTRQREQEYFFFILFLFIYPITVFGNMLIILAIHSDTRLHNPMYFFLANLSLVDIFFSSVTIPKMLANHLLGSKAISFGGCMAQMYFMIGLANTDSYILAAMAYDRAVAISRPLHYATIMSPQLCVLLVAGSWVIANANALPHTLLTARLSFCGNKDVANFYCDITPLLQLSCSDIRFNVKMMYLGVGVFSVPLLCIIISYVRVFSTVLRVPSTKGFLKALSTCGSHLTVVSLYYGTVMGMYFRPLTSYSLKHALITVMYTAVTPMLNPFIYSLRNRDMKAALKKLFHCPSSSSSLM
# Chain of UniProt Q7TRR7 (Q7TRR7 as listed by the source): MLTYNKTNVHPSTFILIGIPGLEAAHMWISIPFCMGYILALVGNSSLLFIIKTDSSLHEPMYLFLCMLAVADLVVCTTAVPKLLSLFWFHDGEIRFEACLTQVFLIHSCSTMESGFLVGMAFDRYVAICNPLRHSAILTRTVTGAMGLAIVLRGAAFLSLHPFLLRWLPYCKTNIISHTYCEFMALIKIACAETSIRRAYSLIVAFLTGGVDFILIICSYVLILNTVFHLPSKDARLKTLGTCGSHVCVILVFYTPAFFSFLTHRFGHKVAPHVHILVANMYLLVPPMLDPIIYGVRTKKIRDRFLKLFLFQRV
structure (smiles),measurement,setting,value
CCCCCCCCC(=O)O,odorant receptor agonist call,UniProt Q7TRR7,inactive
CC(C)=CCCC(C)CCO (configuration not stated),odorant receptor agonist call,UniProt Q7TRX1,active
O=C1CCOc2ccccc21,odorant receptor agonist call,UniProt Q7TS17,active
same,odorant receptor agonist call,UniProt Q7TS37,active
same,odorant receptor agonist call,UniProt Q7TS40,inactive
CCCCCCCCCS,odorant receptor agonist call,UniProt Q7TRW1,inactive
same,odorant receptor agonist call,UniProt Q7TRX0,inactive
same,odorant receptor agonist call,UniProt Q8VEU7,inactive
same,odorant receptor agonist call,UniProt Q8VF05,inactive
COc1ccccc1,odorant receptor agonist call,UniProt Q7TRX0,inactive
Cc1ccc(C(C)C)c(O)c1,odorant receptor agonist call,UniProt Q7TRX0,inactive
CC=CC(=O)C1=C(C)CCCC1(C)C,odorant receptor agonist call,UniProt Q7TRX0,inactive
CCC(C)c1nccnc1OC (configuration not stated),odorant receptor agonist call,UniProt Q7TRX0,inactive
CCCCCCCCCC(=O)[O-].[H+],odorant receptor agonist call,UniProt Q7TRW1,inactive
same,odorant receptor agonist call,UniProt Q7TRX0,inactive
same,odorant receptor agonist call,UniProt Q8VEU7,inactive
same,odorant receptor agonist call,UniProt Q8VF05,inactive
Cc1ccccc1OC(=O)C(C)C,odorant receptor agonist call,UniProt Q7TRX0,inactive
CC1CC=CCCCCCCCCCC(=O)C1 (configuration not stated),odorant receptor agonist call,UniProt Q7TRX0,inactive
CCCCCCCCS,odorant receptor agonist call,UniProt Q7TRW1,inactive
same,odorant receptor agonist call,UniProt Q7TRX0,inactive
same,odorant receptor agonist call,UniProt Q8VEU7,inactive
same,odorant receptor agonist call,UniProt Q8VF05,inactive
CCCCCCCCCCO,odorant receptor agonist call,UniProt Q7TRW1,inactive
same,odorant receptor agonist call,UniProt Q7TRX0,inactive
same,odorant receptor agonist call,UniProt Q8VEU7,inactive
same,odorant receptor agonist call,UniProt Q8VF05,inactive
CCCCCC(=Cc1ccccc1)C(OC)OC,odorant receptor agonist call,UniProt Q7TRX0,inactive
CCCC(=O)C(C)=O,odorant receptor agonist call,UniProt Q7TRW1,inactive
same,odorant receptor agonist call,UniProt Q7TRX0,inactive
same,odorant receptor agonist call,UniProt Q8VEU7,inactive
same,odorant receptor agonist call,UniProt Q8VF05,active
CCCCCCC(=O)OCCCC,odorant receptor agonist call,UniProt Q7TRX0,inactive
CCCCCC(=O)CC,odorant receptor agonist call,UniProt Q7TRW1,inactive
same,odorant receptor agonist call,UniProt Q7TRX0,active
same,odorant receptor agonist call,UniProt Q8VEU7,inactive
same,odorant receptor agonist call,UniProt Q8VF05,active
O=c1ccc2ccccc2o1,odorant receptor agonist call,UniProt Q7TRW1,inactive
same,odorant receptor agonist call,UniProt Q7TS17,active
same,odorant receptor agonist call,UniProt Q7TS37,active
same,odorant receptor agonist call,UniProt Q7TS40,inactive
same,odorant receptor agonist call,UniProt Q8VEU7,inactive
same,odorant receptor agonist call,UniProt Q8VF05,inactive
CCCC(C)=O,odorant receptor agonist call,UniProt Q7TRW1,inactive
same,odorant receptor agonist call,UniProt Q8VEU7,inactive
same,odorant receptor agonist call,UniProt Q8VF05,active
c1ccccc1,odorant receptor agonist call,UniProt Q7TRW1,inactive
same,odorant receptor agonist call,UniProt Q7TRX0,inactive
same,odorant receptor agonist call,UniProt Q8VEU7,inactive
same,odorant receptor agonist call,UniProt Q8VF05,active
O=C1Cc2ccccc2O1,odorant receptor agonist call,UniProt Q7TRW1,inactive
same,odorant receptor agonist call,UniProt Q7TRX0,inactive
same,odorant receptor agonist call,UniProt Q8VEU7,inactive
same,odorant receptor agonist call,UniProt Q8VF05,inactive
CCCCCC(C)O (configuration not stated),odorant receptor agonist call,UniProt Q7TRX0,inactive
CCSSCC,odorant receptor agonist call,UniProt Q7TRX0,inactive
CCCCCCCCCC=CC=O,odorant receptor agonist call,UniProt Q7TRX0,inactive
CCCCOC(=O)C(C)OC(=O)CCC (configuration not stated),odorant receptor agonist call,UniProt Q7TRW1,inactive
same,odorant receptor agonist call,UniProt Q8VEU7,inactive
same,odorant receptor agonist call,UniProt Q8VF05,inactive
CCCCOC=O,odorant receptor agonist call,UniProt Q7TRW1,inactive
same,odorant receptor agonist call,UniProt Q7TRX0,inactive
same,odorant receptor agonist call,UniProt Q8VEU7,inactive
same,odorant receptor agonist call,UniProt Q8VF05,inactive
CC12CCC(CC1=O)C2(C)C (configuration not stated),odorant receptor agonist call,UniProt Q7TRW1,inactive
same,odorant receptor agonist call,UniProt Q7TRX0,inactive
same,odorant receptor agonist call,UniProt Q8VEU7,active
same,odorant receptor agonist call,UniProt Q8VF05,inactive
CCCCCOC(=O)CCC,odorant receptor agonist call,UniProt Q7TRX0,inactive
C1CCOCC1,odorant receptor agonist call,UniProt Q7TRX0,inactive
CCCCCCCCCCOC(C)=O,odorant receptor agonist call,UniProt Q7TRX0,inactive
CCCCCC=O,odorant receptor agonist call,UniProt Q7TRW1,inactive
same,odorant receptor agonist call,UniProt Q7TRX0,inactive
same,odorant receptor agonist call,UniProt Q8VEU7,inactive
same,odorant receptor agonist call,UniProt Q8VF05,active
Cc1ccc2c(c1)OCC(=O)CO2,odorant receptor agonist call,UniProt Q7TRX0,inactive
CC(=O)OCC=C(C)C,odorant receptor agonist call,UniProt Q7TRW1,inactive
same,odorant receptor agonist call,UniProt Q7TRX0,inactive
same,odorant receptor agonist call,UniProt Q8VEU7,inactive
same,odorant receptor agonist call,UniProt Q8VF05,active
CCCCC(C)=O,odorant receptor agonist call,UniProt Q7TRW1,inactive
same,odorant receptor agonist call,UniProt Q7TRX0,inactive
same,odorant receptor agonist call,UniProt Q8VEU7,inactive
same,odorant receptor agonist call,UniProt Q8VF05,active
CCC(C(=O)O)c1ccccc1 (configuration not stated),odorant receptor agonist call,UniProt Q7TRW1,inactive
same,odorant receptor agonist call,UniProt Q8VEU7,inactive
same,odorant receptor agonist call,UniProt Q8VF05,inactive
CCOC(=O)C(C)C,odorant receptor agonist call,UniProt Q7TRW1,inactive
same,odorant receptor agonist call,UniProt Q7TRX0,inactive
same,odorant receptor agonist call,UniProt Q8VEU7,inactive
same,odorant receptor agonist call,UniProt Q8VF05,active
Cc1ccc(C(C)C)cc1,odorant receptor agonist call,UniProt Q7TRX0,inactive

# — the M2OR odorant receptor database
